From ChEMBL document CHEMBL1154591, “Synthesis and in vitro microbiological evaluation of novel 4-aryl-5-isopropoxycarbonyl-6-methyl-3,4-dihydropyrimidinones” (2010)
In brackets after ≈: the same amount, converted by molar mass.

Columns and labels:
[1] = system: Staphylococcus aureus; test: Antibacterial activity against Staphylococcus aureus after 24 hrs by two fold serial dilution technique; format: functional
In short: (§1)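 Twofold serial broth dilution in nutrient broth. Compounds were taken up in DMSO as 1 mg/ml stocks, and 0.2 ml of stock was added to 1.8 ml of seeded broth for the first dilution, giving six dilutions in all. Seeded broth came from 24 h nutrient agar cultures, with a final inoculum of 10⁵ cfu/ml at pH 7.4 ± 0.2. Tubes were incubated at 37 ± 1 °C, and MIC was read visually after 24 h. Broth-only and solvent controls were included.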

[2] = system: Escherichia coli; test: Antibacterial activity against Escherichia coli after 24 hrs by two fold serial dilution technique; format: functional; in short: as §1
[3] = system: Klebsiella pneumoniae; test: Antibacterial activity against Klebsiella pneumoniae after 24 hrs by two fold serial dilution technique; format: functional; in short: as §1
[4] = system: Pseudomonas aeruginosa; test: Antibacterial activity against Pseudomonas aeruginosa after 24 hrs by two fold serial dilution technique; format: functional; in short: as §1
[5] = system: Salmonella typhi; test: Antibacterial activity against Salmonella typhi after 24 hrs by two fold serial dilution technique; format: functional, Salmonella enterica subsp. enterica serovar Typhi; conditions: Salmonella enterica
In short: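 Twofold serial broth dilution in nutrient broth. Compounds dissolved in DMSO as 1 mg/ml stocks; 0.2 ml added to 1.8 ml seeded broth, then serially diluted to six dilutions. Inoculum from 24 h nutrient agar cultures, final 10⁵ cfu/ml, pH 7.4 ± 0.2. Incubated at 37 ± 1 °C; MIC read visually at 24 h. Seeded-broth and solvent controls; ciprofloxacin standard.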

[6] = system: Candida albicans; test: Antifungal activity against Candida albicans after 72 to 96 hrs by two fold serial dilution technique; format: functional
In short: (§2)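 Twofold serial dilution in Sabouraud's dextrose broth. Compounds were taken up in DMSO as 1 mg/ml stocks, and 0.2 ml of stock was added to 1.8 ml of seeded broth for the first dilution, giving six dilutions. Seeded broth came from 24 h to 7-day Sabouraud's agar slant cultures, with a final inoculum of 1.1–1.5 × 10² cfu/ml. Tubes were incubated at 28 ± 1 °C for 72–96 h, and MIC was read visually. Broth-only and solvent controls were included.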

[7] = system: Aspergillus flavus; test: Antifungal activity against Aspergillus flavus after 72 to 96 hrs by two fold serial dilution technique; format: functional; in short: as §2
[8] = system: Rhizopus; test: Antifungal activity against Rhizopus after 72 to 96 hrs by two fold serial dilution technique; format: functional; in short: as §2
[9] = system: Mucor; test: Antifungal activity against Mucor after 72 to 96 hrs by two fold serial dilution technique; format: functional; in short: as §2

CC1=C(C(=O)OC(C)C)C(c2ccccc2)NC(=S)N1 (stereo not drawn)
MIC [1]: 50 µg/mL (≈ 172 µM) | MIC [2]: 200 µg/mL (≈ 689 µM) | MIC [3]: 100 µg/mL (≈ 344 µM) | MIC [4]: 50 µg/mL (≈ 172 µM) | MIC [5]: 100 µg/mL (≈ 344 µM) | MIC [6]: 50 µg/mL (≈ 172 µM) | MIC [7]: 100 µg/mL (≈ 344 µM) | MIC [8]: 100 µg/mL (≈ 344 µM) | MIC [9]: 50 µg/mL (≈ 172 µM)

CC1=C(C(=O)OC(C)C)C(c2ccccc2)NC(=O)N1 (stereo not drawn)
MIC [1]: 200 µg/mL (≈ 729 µM) | MIC [2]: 200 µg/mL (≈ 729 µM) | MIC [3]: 200 µg/mL (≈ 729 µM) | MIC [4]: 100 µg/mL (≈ 365 µM) | MIC [5]: 200 µg/mL (≈ 729 µM) | MIC [6]: 100 µg/mL (≈ 365 µM) | MIC [8]: 200 µg/mL (≈ 729 µM) | MIC [9]: 200 µg/mL (≈ 729 µM)

COc1ccc(C2NC(=O)NC(C)=C2C(=O)OC(C)C)cc1 (stereo not drawn)
MIC [1]: 50 µg/mL (≈ 164 µM) | MIC [2]: 100 µg/mL (≈ 329 µM) | MIC [3]: 100 µg/mL (≈ 329 µM) | MIC [4]: 50 µg/mL (≈ 164 µM) | MIC [5]: 50 µg/mL (≈ 164 µM) | MIC [6]: 50 µg/mL (≈ 164 µM) | MIC [7]: 100 µg/mL (≈ 329 µM) | MIC [8]: 50 µg/mL (≈ 164 µM) | MIC [9]: 50 µg/mL (≈ 164 µM)

CC1=C(C(=O)OC(C)C)C(c2ccc(C)cc2)NC(=O)N1 (stereo not drawn)
MIC [1]: 100 µg/mL (≈ 347 µM) | MIC [2]: 100 µg/mL (≈ 347 µM) | MIC [3]: 100 µg/mL (≈ 347 µM) | MIC [4]: 50 µg/mL (≈ 173 µM) | MIC [5]: 100 µg/mL (≈ 347 µM) | MIC [6]: 50 µg/mL (≈ 173 µM) | MIC [7]: 200 µg/mL (≈ 694 µM) | MIC [8]: 50 µg/mL (≈ 173 µM) | MIC [9]: 50 µg/mL (≈ 173 µM)

CC1=C(C(=O)OC(C)C)C(c2ccc(F)cc2)NC(=O)N1 (stereo not drawn)
MIC [1]: 12.5 µg/mL (≈ 42.8 µM) | MIC [2]: 25 µg/mL (≈ 85.5 µM) | MIC [3]: 25 µg/mL (≈ 85.5 µM) | MIC [4]: 12.5 µg/mL (≈ 42.8 µM) | MIC [5]: 12.5 µg/mL (≈ 42.8 µM) | MIC [6]: 12.5 µg/mL (≈ 42.8 µM) | MIC [7]: 25 µg/mL (≈ 85.5 µM) | MIC [8]: 12.5 µg/mL (≈ 42.8 µM) | MIC [9]: 25 µg/mL (≈ 85.5 µM)

CC1=C(C(=O)OC(C)C)C(c2ccc(Cl)cc2)NC(=O)N1 (stereo not drawn)
MIC [1]: 25 µg/mL (≈ 81 µM) | MIC [2]: 50 µg/mL (≈ 162 µM) | MIC [3]: 50 µg/mL (≈ 162 µM) | MIC [4]: 25 µg/mL (≈ 81 µM) | MIC [5]: 25 µg/mL (≈ 81 µM) | MIC [6]: 25 µg/mL (≈ 81 µM) | MIC [7]: 100 µg/mL (≈ 324 µM) | MIC [8]: 25 µg/mL (≈ 81 µM) | MIC [9]: 50 µg/mL (≈ 162 µM)

CC1=C(C(=O)OC(C)C)C(c2ccc([N+](=O)[O-])cc2)NC(=O)N1 (stereo not drawn)
MIC [1]: 12.5 µg/mL (≈ 39.1 µM) | MIC [2]: 12.5 µg/mL (≈ 39.1 µM) | MIC [3]: 12.5 µg/mL (≈ 39.1 µM) | MIC [4]: 12.5 µg/mL (≈ 39.1 µM) | MIC [5]: 12.5 µg/mL (≈ 39.1 µM) | MIC [6]: 12.5 µg/mL (≈ 39.1 µM) | MIC [7]: 25 µg/mL (≈ 78.3 µM) | MIC [8]: 12.5 µg/mL (≈ 39.1 µM) | MIC [9]: 12.5 µg/mL (≈ 39.1 µM)

CC1=C(C(=O)OC(C)C)C(c2ccccc2Cl)NC(=O)N1 (stereo not drawn)
MIC [1]: 25 µg/mL (≈ 81 µM) | MIC [2]: 50 µg/mL (≈ 162 µM) | MIC [3]: 50 µg/mL (≈ 162 µM) | MIC [4]: 25 µg/mL (≈ 81 µM) | MIC [5]: 25 µg/mL (≈ 81 µM) | MIC [6]: 25 µg/mL (≈ 81 µM) | MIC [7]: 100 µg/mL (≈ 324 µM) | MIC [8]: 50 µg/mL (≈ 162 µM) | MIC [9]: 50 µg/mL (≈ 162 µM)

C[C@@H]1[C@H](O)[C@@H](C)/C=C/C=C/C=C/C=C/C=C/C=C/C=C/[C@H](O[C@@H]2O[C@H](C)[C@@H](O)[C@H](N)[C@@H]2O)C[C@@H]2O[C@](O)(C[C@@H](O)C[C@@H](O)[C@H](O)CC[C@@H](O)C[C@@H](O)CC(=O)O[C@H]1C)C[C@H](O)[C@H]2C(=O)O [AMPHOTERICIN B]
MIC [6]: 25 µg/mL (≈ 27.1 µM) | MIC [7]: 50 µg/mL (≈ 54.1 µM) | MIC [8]: 25 µg/mL (≈ 27.1 µM) | MIC [9]: 50 µg/mL (≈ 54.1 µM)

O=C(O)c1cn(C2CC2)c2cc(N3CCNCC3)c(F)cc2c1=O [CIPROFLOXACIN]
MIC [2]: 25 µg/mL (≈ 75.4 µM) | MIC [3]: 25 µg/mL (≈ 75.4 µM) | MIC [5]: 50 µg/mL (≈ 151 µM)
